In ChEMBL document CHEMBL1681705, “Optimisation of ITK inhibitors through successive iterative design cycles” (Bioorg Med Chem Lett, 2011) one finds IC50, inhibition and residual activity data, which are given here for two compounds.

The target of assay [1] is T1, Tyrosine-protein kinase ITK/TSK (Homo sapiens, UniProt Q08881).
T1 sequence (Q08881 whole entry): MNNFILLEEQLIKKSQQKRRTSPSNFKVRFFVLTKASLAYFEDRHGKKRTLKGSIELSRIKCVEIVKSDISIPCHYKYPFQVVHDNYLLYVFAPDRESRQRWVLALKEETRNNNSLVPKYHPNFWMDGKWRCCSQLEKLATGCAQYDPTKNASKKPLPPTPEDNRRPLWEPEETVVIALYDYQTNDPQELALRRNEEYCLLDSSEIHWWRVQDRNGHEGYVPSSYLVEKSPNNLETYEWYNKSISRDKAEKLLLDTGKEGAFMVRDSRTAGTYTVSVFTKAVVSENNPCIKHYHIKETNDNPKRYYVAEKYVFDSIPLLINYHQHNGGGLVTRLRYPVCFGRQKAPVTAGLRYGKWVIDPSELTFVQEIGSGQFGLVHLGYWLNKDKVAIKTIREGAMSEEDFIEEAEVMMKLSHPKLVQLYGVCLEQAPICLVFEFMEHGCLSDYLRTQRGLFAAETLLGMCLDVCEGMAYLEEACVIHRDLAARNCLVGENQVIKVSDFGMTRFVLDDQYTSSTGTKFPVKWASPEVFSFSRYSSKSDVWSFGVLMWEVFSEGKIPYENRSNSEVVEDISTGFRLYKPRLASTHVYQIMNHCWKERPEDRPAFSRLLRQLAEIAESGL
Nature of the assay: Inhibition of recombinant GST-tagged full-length ITK expressed in baculovirus expression system after 30 mins by scintillation proximity assay. In general terms: In a scintillation proximity assay essentially only radioactivity close to the scintillant gives light.

Assay [2] addresses Mitogen-activated protein kinase 1 (Homo sapiens) (UniProt P28482). Put plainly: Inhibition of MAPK1 at 1 uM. The method, boiled down: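 Single-point screen within a 108-kinase selectivity panel. Each kinase was tested with inhibitor at 0.1 and 1.0 micromolar, and activity was recorded as percent inhibition.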
Assay [3] has as its target Insulin receptor (Homo sapiens) (UniProt P06213). Put plainly: Inhibition of IR at 1 uM; values are per cent of control.
Assay [4] has as its target Tyrosine-protein kinase BTK (Homo sapiens) (UniProt Q06187). Nature of the assay: Inhibition of BTK at 1 uM; values are per cent of control.
The target of assay [5] is Tyrosine-protein kinase HCK (Homo sapiens) (UniProt P08631). Put plainly: Inhibition of Hck at 1 uM; values are per cent of control.
For assay [6], the target named is Dual specificity mitogen-activated protein kinase kinase 1 (Homo sapiens) (UniProt Q02750). Nature of the assay: Inhibition of MEK1 at 1 uM; values are per cent of control.
The target in assay [7] is T2, Dual specificity mitogen-activated protein kinase kinase 6 (Homo sapiens) (UniProt P52564).
T2 sequence (whole entry): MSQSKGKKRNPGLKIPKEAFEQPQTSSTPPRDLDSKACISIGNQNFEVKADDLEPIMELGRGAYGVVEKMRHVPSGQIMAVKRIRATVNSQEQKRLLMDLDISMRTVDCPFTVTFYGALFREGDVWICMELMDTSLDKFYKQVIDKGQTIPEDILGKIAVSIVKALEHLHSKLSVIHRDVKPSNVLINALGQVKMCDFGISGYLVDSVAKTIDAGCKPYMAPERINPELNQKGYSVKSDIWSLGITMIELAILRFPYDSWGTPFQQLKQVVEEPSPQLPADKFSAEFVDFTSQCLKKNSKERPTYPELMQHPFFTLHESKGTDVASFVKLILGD
Nature of the assay: Inhibition of MKK6 at 1 uM; values are per cent of control.

Assay [8] addresses Tyrosine-protein kinase Yes (Homo sapiens) (UniProt P07947). Put plainly: Inhibition of Yes at 0.1 uM; values are per cent of control.
For assay [9], the target named is Ephrin type-A receptor 2 (Homo sapiens) (UniProt P29317). Put plainly: Inhibition of EphA2 at 1 uM; values are per cent of control.
The target in assay [10] is Serine/threonine-protein kinase MARK1 (Homo sapiens) (UniProt Q9P0L2). Nature of the assay: Inhibition of MARK1 at 1 uM; values are per cent of control.
For assay [11], the target named is Serine/threonine-protein kinase 33 (Homo sapiens) (UniProt Q9BYT3). Put plainly: Inhibition of STK33 at 1 uM; values are per cent of control.
Assay [12] deals with Receptor-type tyrosine-protein kinase FLT3 (Homo sapiens) (UniProt P36888). Put plainly: Inhibition of Flt3 at 0.1 uM; values are per cent of control.
Assay [13] addresses Mitogen-activated protein kinase 10 (Homo sapiens) (UniProt P53779). Put plainly: Inhibition of JNK3 at 0.1 uM; values are per cent of control.
Assay [14] concerns the target Proto-oncogene tyrosine-protein kinase Src (Homo sapiens) (UniProt P12931). Nature of the assay: Inhibition of c-SRC at 0.1 uM; values are per cent of control.
Assay [15] concerns the target Ephrin type-A receptor 2 (Homo sapiens) (UniProt P29317). Nature of the assay: Inhibition of EphA2 at 0.1 uM; values are per cent of control.
Assay [16] has as its target T3, Interleukin-1 receptor-associated kinase 4 (Homo sapiens) (UniProt Q9NWZ3).
T3 sequence (whole entry): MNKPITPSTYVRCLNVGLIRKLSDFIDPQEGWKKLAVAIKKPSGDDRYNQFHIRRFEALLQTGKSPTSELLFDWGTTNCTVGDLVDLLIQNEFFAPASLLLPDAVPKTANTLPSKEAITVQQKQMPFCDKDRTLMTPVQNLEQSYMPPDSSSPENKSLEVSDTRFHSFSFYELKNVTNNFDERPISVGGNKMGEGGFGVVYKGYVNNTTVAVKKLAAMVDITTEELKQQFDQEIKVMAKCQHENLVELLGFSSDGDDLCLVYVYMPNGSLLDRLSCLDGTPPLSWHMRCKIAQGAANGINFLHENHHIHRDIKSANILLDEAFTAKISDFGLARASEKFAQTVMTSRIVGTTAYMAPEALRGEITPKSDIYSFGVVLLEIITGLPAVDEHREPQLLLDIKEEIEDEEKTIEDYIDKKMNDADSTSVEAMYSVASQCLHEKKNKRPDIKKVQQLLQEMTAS
Nature of the assay: Inhibition of IRAK4 at 0.1 uM; values are per cent of control.

The target in assay [17] is Mitogen-activated protein kinase 1 (Homo sapiens) (UniProt P28482). Put plainly: Inhibition of MAPK1 at 0.1 uM; values are per cent of control.
In assay [18] the target is Receptor-interacting serine/threonine-protein kinase 2 (Homo sapiens) (UniProt O43353). Put plainly: Inhibition of RIPK2 at 0.1 uM; values are per cent of control.
For assay [19], the target named is Protein kinase C alpha type (Homo sapiens) (UniProt P17252). Nature of the assay: Inhibition of PKCalpha at 1 uM; values are per cent of control.

Mitogen-activated protein kinase 1 (Homo sapiens), sequence (P28482 whole entry): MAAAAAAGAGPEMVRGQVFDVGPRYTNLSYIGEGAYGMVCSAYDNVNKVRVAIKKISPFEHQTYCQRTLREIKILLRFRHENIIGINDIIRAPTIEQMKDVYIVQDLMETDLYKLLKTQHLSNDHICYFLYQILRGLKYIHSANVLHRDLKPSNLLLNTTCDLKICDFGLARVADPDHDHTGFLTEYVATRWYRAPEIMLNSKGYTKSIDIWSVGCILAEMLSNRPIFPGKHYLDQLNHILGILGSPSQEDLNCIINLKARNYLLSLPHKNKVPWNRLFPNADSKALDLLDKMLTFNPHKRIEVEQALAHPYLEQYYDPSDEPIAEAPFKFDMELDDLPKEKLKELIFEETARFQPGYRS
Ephrin type-A receptor 2 (Homo sapiens), sequence (P29317 whole entry): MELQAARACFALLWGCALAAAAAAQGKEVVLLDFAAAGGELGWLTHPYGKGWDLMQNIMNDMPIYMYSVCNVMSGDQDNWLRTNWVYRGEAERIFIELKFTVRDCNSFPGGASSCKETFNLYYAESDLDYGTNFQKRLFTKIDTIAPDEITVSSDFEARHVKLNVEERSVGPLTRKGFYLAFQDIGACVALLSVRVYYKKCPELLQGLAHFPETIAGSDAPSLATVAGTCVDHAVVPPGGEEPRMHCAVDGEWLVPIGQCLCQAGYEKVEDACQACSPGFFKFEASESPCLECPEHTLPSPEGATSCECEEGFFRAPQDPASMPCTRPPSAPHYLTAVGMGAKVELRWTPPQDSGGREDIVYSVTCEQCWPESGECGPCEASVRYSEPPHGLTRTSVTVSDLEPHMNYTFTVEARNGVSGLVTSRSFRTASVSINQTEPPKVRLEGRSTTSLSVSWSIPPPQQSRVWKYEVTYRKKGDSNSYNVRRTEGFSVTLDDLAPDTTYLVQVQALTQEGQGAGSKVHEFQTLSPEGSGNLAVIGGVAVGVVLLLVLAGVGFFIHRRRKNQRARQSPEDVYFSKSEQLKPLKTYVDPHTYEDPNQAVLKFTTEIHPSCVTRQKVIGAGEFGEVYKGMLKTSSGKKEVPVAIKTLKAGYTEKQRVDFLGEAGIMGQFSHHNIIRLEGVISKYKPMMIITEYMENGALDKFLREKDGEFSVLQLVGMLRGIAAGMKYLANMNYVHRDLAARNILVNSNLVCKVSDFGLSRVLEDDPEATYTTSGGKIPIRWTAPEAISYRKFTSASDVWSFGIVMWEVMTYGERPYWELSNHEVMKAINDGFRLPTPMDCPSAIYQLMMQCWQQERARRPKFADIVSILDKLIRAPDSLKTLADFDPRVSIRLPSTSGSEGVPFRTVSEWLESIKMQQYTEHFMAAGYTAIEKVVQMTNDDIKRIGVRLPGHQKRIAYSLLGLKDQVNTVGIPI
Receptor-interacting serine/threonine-protein kinase 2 (Homo sapiens), sequence (O43353 whole entry): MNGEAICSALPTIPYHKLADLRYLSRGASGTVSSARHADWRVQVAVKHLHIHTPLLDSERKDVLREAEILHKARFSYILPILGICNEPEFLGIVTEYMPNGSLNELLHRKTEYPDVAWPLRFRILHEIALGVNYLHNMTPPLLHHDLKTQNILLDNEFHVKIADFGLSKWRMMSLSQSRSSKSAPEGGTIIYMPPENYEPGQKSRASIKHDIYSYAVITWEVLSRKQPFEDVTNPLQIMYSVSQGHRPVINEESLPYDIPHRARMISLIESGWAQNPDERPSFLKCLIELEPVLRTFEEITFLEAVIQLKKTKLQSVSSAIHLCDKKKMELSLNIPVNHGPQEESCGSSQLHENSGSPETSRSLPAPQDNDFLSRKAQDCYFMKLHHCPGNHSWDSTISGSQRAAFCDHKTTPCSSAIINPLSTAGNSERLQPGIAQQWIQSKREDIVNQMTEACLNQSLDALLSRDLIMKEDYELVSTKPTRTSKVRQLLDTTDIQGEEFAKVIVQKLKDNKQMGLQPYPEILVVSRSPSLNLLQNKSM
Tyrosine-protein kinase BTK (Homo sapiens), sequence (Q06187 whole entry): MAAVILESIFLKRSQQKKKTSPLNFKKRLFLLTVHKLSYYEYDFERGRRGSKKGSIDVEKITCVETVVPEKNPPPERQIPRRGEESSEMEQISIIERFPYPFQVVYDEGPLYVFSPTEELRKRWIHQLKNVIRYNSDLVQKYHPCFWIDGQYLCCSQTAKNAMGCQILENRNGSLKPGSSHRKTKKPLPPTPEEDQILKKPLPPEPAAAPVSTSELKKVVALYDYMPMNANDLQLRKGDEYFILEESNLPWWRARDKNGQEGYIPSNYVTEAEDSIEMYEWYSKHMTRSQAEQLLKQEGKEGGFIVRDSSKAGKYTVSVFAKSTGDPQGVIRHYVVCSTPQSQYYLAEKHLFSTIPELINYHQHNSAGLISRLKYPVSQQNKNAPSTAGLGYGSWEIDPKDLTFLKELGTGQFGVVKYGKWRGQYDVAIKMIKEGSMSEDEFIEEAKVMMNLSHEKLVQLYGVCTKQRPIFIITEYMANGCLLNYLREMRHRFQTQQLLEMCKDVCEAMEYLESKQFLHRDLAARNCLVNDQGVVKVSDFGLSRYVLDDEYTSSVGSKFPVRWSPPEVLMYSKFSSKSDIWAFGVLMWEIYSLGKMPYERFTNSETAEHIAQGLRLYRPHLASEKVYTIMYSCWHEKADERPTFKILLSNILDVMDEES
Tyrosine-protein kinase Yes (Homo sapiens), sequence (P07947 2-543 limits assumed): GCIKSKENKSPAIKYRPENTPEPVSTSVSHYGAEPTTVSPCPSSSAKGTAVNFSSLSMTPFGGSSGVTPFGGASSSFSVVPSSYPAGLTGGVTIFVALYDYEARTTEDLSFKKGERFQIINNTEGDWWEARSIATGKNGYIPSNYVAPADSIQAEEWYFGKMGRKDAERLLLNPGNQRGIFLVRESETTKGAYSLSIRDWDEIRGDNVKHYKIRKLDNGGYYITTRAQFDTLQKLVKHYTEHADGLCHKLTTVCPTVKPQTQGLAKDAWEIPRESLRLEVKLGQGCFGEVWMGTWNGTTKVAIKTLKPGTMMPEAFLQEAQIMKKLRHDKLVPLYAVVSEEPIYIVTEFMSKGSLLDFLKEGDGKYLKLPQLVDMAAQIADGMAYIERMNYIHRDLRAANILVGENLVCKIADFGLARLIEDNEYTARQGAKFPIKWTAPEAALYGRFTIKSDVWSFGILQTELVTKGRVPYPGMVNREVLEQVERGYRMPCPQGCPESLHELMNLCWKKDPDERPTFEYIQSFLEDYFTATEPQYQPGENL
Receptor-type tyrosine-protein kinase FLT3 (Homo sapiens), sequence (P36888 whole entry): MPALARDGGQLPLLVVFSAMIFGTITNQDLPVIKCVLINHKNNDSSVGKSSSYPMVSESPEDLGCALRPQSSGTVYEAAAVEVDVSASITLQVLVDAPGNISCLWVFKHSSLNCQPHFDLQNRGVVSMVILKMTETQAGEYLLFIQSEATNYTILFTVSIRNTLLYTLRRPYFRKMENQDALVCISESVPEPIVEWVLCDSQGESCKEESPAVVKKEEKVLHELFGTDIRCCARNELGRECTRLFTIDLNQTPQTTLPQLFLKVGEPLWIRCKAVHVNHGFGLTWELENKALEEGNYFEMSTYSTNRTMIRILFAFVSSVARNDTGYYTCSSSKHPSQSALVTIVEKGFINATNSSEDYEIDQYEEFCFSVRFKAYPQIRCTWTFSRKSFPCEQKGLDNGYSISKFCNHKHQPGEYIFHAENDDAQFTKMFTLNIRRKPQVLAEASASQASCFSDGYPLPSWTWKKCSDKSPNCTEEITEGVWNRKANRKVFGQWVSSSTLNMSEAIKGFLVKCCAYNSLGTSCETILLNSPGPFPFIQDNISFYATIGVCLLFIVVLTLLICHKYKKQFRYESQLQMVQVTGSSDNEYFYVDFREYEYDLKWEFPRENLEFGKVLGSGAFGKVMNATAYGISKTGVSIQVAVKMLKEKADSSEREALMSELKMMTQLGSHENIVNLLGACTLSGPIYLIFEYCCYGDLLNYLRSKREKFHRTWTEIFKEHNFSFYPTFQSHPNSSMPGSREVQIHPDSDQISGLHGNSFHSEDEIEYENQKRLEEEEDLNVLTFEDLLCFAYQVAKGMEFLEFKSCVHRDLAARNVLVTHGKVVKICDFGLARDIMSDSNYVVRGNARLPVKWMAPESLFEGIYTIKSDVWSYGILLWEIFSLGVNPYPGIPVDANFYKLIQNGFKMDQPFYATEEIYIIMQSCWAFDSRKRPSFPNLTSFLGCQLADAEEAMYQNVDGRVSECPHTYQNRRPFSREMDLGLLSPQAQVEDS
Serine/threonine-protein kinase 33 (Homo sapiens), sequence (Q9BYT3 whole entry, looked up): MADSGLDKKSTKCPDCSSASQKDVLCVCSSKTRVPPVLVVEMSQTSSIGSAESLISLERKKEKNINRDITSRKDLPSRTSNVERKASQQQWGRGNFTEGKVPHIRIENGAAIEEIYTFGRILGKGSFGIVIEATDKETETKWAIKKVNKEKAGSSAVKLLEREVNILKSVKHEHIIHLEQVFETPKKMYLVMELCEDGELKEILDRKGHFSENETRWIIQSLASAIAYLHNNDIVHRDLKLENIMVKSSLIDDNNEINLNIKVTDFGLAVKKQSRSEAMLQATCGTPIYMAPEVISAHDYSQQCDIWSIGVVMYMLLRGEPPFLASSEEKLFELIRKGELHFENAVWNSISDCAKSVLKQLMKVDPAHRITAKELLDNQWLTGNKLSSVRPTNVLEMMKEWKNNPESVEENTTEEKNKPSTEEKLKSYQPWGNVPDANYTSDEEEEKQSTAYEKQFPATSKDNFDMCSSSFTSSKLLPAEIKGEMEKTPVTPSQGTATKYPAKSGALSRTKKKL
Mitogen-activated protein kinase 10 (Homo sapiens), sequence (P53779 whole entry): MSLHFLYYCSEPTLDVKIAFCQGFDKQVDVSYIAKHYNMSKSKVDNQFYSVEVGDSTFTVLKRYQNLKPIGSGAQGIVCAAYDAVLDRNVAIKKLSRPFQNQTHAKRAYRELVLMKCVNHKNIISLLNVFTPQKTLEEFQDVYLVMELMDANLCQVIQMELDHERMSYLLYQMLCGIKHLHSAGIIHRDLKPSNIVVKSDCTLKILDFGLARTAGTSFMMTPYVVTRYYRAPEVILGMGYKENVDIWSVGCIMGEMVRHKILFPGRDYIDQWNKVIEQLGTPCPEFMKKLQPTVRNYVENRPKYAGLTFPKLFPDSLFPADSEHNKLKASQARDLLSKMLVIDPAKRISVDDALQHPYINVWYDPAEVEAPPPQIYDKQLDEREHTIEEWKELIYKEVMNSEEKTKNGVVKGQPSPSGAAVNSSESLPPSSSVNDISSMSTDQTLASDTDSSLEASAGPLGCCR

As usually defined, the IC50 is the point on the concentration scale where inhibition reaches its midpoint. A word on the inhibition: it is the share of the control response that was lost under treatment. High values mean a strong effect, low ones a weak effect. Regarding `Cc1ccc2cc(-c3n[nH]c4ccc(NC5CCNC5)cc34)[nH]c2c1` (stereo not drawn), the IC50 in [1] is 11 nM. This compound registered an inhibition in assay [2] of 64%. The residual activity in [3] came out at 66%; in assay [4] it was 10%; in [5] it was 0%; in assay [6] it was 13%; in assay [7], 15%; in assay [8] it was 2%. The residual activity was found to be 13% in assay [9]; 0% in assay [10]; 6% in assay [11]; 24% in [12]; 73% in assay [13]; 16% in [14]. Moreover, the residual activity came to 47% in [15]; 6% in assay [16]; 85% in assay [17]; 87% in [18]; 27% in assay [19].
`Cc1ccc2cc(-c3n[nH]c4ccc(NC5CCN(Cc6ccccc6)CC5)cc34)[nH]c2c1`: in assay [1], the IC50 was determined as 23 nM. The inhibition in assay [2] was determined as 84%. In addition, the residual activity in [3] is 60%; in assay [4] it was -4%; in [5], 7%; in assay [6], 87%; in assay [7], 85%; in [8], -2%. Further, the residual activity is 7% in assay [9]; 21% in [10]; 4% in [11]; 5% in assay [12]; 98% in assay [13]; 31% in [14]. The residual activity amounted to 25% in assay [15]; 25% in assay [16]; 88% in assay [17]; 94% in assay [18]; 36% in [19].
